Measurements published in ChEMBL document CHEMBL1125673, “Synthesis and antiretrovirus properties of 5'-isocyano-5'-deoxythymidine, 5'-isocyano-2',5'-dideoxyuridine, 3'-azido-5'-isocyano-3',5'-dideoxythymidine, and 3'-azido-5'-isocyano-2',3',5'-trideoxyuridine” (J Med Chem, 1991).
Values after ≈ are worked out from the molar mass of the structure shown.

Key:
[1] = system: C3H/3T3; assay: Concentration of compound required to inhibit […] MSV-induced transformation of C3H/3T3 cells by 50%.; type: functional, cell-based; settings: Mus musculus
Outline: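 Moloney murine sarcoma virus (MSV) infection of murine embryo fibroblast C3H/3T3 cells; EC50 is the compound concentration that inhibits MSV-induced cell transformation by 50%.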

[2] = system: Human immunodeficiency virus 1; assay: Concentration of compound required to inhibit HIV-1 replication in MT-4 cells by 50%; type: functional, organism-based; settings: Human immunodeficiency virus 1, MT4
Outline: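 HIV-1 strain HTLV-III_B infection of human MT-4 lymphocytes; EC50 is the compound concentration that inhibits virus-induced cytopathogenicity by 50%.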

[3] = system: MT4; assay: Concentration of compound required to reduce MT-4 cells viability by 50%.; type: functional; settings: Homo sapiens
Outline: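 Uninfected human MT-4 lymphocyte cultures exposed to compound; CC50 is the concentration that lowers cell viability by 50%.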

[4] = Minimal inhibitory concentration was measured as compound concentration that causes a microscopically visible alteration of C3H cell morphology.; type: functional; settings: Mus musculus
Outline: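 C3H murine embryo fibroblasts exposed to compound and examined by microscope; the minimal inhibitory concentration is the lowest level giving a visible change in cell morphology.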

| SMILES | EC50 [1] | EC50 [2] | CC50 [3] | MIC [4] |
| --- | --- | --- | --- | --- |
| [C-]#[N+]C[C@H]1OC(n2cc(C)c(=O)[nH]c2=O)C[C@H]1O (stereo partly specified) | > 3.2 µM | > 200 µM | 144 µM | 3.2 µM (≈ 0.804 µg/mL) |
| [C-]#[N+]C[C@H]1OC(n2ccc(=O)[nH]c2=O)C[C@H]1N=[N+]=[N-] (stereo partly specified) | – | > 40 µM | 104 µM | – |
| Cc1cn([C@H]2C[C@H](N=[N+]=[N-])[C@@H](CO)O2)c(=O)[nH]c1=O [ZIDOVUDINE] | 0.02 µM | 0.004 µM | 20 µM | > 400 µM |
| [C-]#[N+]C[C@H]1OC(n2cc(C)c(=O)[nH]c2=O)C[C@H]1N=[N+]=[N-] (stereo partly specified) | – | > 40 µM | 122 µM | – |
| [C-]#[N+]C[C@H]1OC(n2ccc(=O)[nH]c2=O)C[C@H]1O (stereo partly specified) | > 3.2 µM | > 200 µM | 125 µM | 3.2 µM (≈ 0.759 µg/mL) |
